This passage reports Activity and Ratio results from ChEMBL document CHEMBL3102838, “Synthesis of RCAI-172 (C6 epimer of RCAI-147) and its biological activity” (2014).

Assay [1] concerns Mus musculus. Kind of assay: Immunomodulatory activity in mouse assessed as reduction of IFNgamma secretion at 10 ug/mL, iv relative to KRN7000. Further details: scale not given: the % may be the effect or the level left. In kind it is functional. In outline: (§1)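 Female-unspecified mice given glycolipid via tail vein: DMSO stock (1.0 mg/mL) diluted to 10 μg/mL in Dulbecco's PBS just before use; 200 μL injected (2 μg/mouse). Retro-orbital blood drawn into heparinized capillaries at set time points and plasma prepared. Plasma IFN-γ and IL-4 quantified by cytometric bead array. Means ±SD, three mice.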

The species entered for assay [2] is Mus musculus. Kind of assay: Ratio for reduction of IL-4 secretion in mouse to reduction of IFNgamma secretion in mouse. The class given is functional.
The test system of assay [3] is Mus musculus. Kind of assay: Immunomodulatory activity in mouse assessed as reduction of IL-4 secretion at 10 ug/mL, iv relative to KRN7000. In kind it is functional. The arrangement: scale not given: the % may be the effect or the level left. In short, it runs like this: as §1
Assay [4] concerns Mus musculus. Kind of assay: Immunostimulatory activity in C57BL/6 mouse autoimmune encephalomyelitis model assessed as decrease in IFNgamma secretion inoculated with compound-treated GM-CSF-induced dendritic cells administered on day 3 and 5 relative to KRN7000. In kind it is functional. The arrangement: scale not given: the % may be the effect or the level left.
Assay [5] has as its system Mus musculus. Kind of assay: Immunostimulatory activity in C57BL/6 mouse autoimmune encephalomyelitis model assessed as IL-4 secretion inoculated with compound-treated GM-CSF-induced dendritic cells administered on day 3 and 5 relative to KRN7000. In kind it is functional.
For assay [6], the system named is Mus musculus. As to the kind of experiment: Immunomodulatory activity in mouse assessed as IL-4 secretion at 10 ug/mL, iv relative to KRN7000. In kind it is functional. In outline:
as §1

The test system of assay [7] is Mus musculus. As to the kind of experiment: Immunomodulatory activity in mouse assessed as IFNgamma secretion at 10 ug/mL, iv relative to KRN7000. The class given is functional. In short, it runs like this: as §1
The test system of assay [8] is Mus musculus. Kind of assay: Immunomodulatory activity in mouse assessed as reduction of IL-4 secretion at 10 ug/mL, iv relative to RCAI-147. The class given is functional. Further details: scale not given: the % may be the effect or the level left.
Assay [9] concerns Mus musculus. Kind of assay: Immunostimulatory activity in C57BL/6 mouse autoimmune encephalomyelitis model inoculated with compound-treated GM-CSF-induced dendritic cells administered on day 3 and 5. The class given is functional, organism-based. In short, it runs like this:
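EAE in female C57BL/6 mice was induced on day 1 by subcutaneous MOG35-55/CFA emulsion at two lower-back sites, with an additional adjuvant given intraperitoneally on days 1 and 3. Bone-marrow GM-DC were raised with GM-CSF (10 ng/mL, 5 days), CD11c-enriched, then pulsed with glycolipid (100 ng/mL; 5×10^6 cells/mL, 24 h). Mice were scored daily to day 30 on a 0–5 scale in 0.5 steps.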

For assay [10], the system named is Mus musculus. As to the kind of experiment: Immunomodulatory activity in mouse assessed as increase in IL-4 secretion at 10 ug/mL, iv relative to KRN7000. In kind it is functional. In outline:
as §1

Calls of active or inactive are those of the source. The rule behind the calls is not given here.

As to `CCCCCCCCCCCCCCCCCCCCCCC[C@@H](O)[C@@H](O)C(=O)N[C@@H](CO[C@H]1O[C@H](CO)[C@H](O)[C@H](O)[C@H]1O)[C@H](O)[C@H](O)[C@@H](O)[C@@H](O)CCCCCCCCCCCC`, the Activity in the assay on Mus musculus [1] is recorded as 5%; in the assay on Mus musculus [3], 70%; with Mus musculus [4] it was less than 5%; in the assay on Mus musculus [5], greater than 60%. For the same molecule, in the assay listed under Mus musculus [2], the Ratio worked out at 14.

In the case of `CCCCCCCCCCCCCCCCCCCCCCCCCC(=O)N[C@@H](CO[C@H]1O[C@H](CO)[C@H](O)[C@H](O)[C@H]1O)[C@H](O)CC[C@@H](O)CCCCCCCCCCCC`, the values for the Activity in the assay with Mus musculus [6] and in the assay on Mus musculus [7] were 75% and 160%, respectively.

For `CCCCCCCCCCCCCCCCCCCCCCC[C@@H](O)[C@@H](O)C(=O)N[C@@H](CO[C@H]1O[C@H](CO)[C@H](O)[C@H](O)[C@H]1O)[C@H](O)[C@H](O)[C@@H](O)[C@H](O)CCCCCCCCCCCC`, the Activity in the assay with Mus musculus [1] stood at 4.1%; with Mus musculus [3] it was 35.3%; in the assay on Mus musculus [8] it was 61%. For the same molecule, the Ratio in the assay filed under Mus musculus [2] amounted to 8.6. For the same molecule, the result in the assay with Mus musculus [9] was inactive.

Turning to `CCCCCCCCCCCCCCCCCCCCCCC[C@@H](O)[C@@H](O)C(=O)N[C@@H](CO[C@H]1O[C@H](CO)[C@H](O)[C@H](O)[C@H]1O)[C@H](O)[C@H](O)CCCCCCCCCCCCCC`, the Ratio in the assay filed under Mus musculus [2] is recorded as 3.4. Moreover, the Activity in the assay on Mus musculus [10] was determined as 138%; in the assay on Mus musculus [7], 41%.

On to `CCCCCCCCCCCCCCCCCCCCCC[C@@H](O)[C@@H](O)[C@@H](O)C(=O)N[C@@H](CO[C@H]1O[C@H](CO)[C@H](O)[C@H](O)[C@H]1O)[C@H](O)[C@H](O)CCCCCCCCCCCCCC`, for which the Activity in the assay on Mus musculus [4] is less than 5%; in the assay with Mus musculus [5] it was greater than 60%.

For the molecule `CCCCCCCCCCCCCCCCCCCCCCCCCC(=O)N[C@@H](CO[C@H]1O[C@H](CO)[C@H](O)[C@H](O)[C@H]1O)[C@H](O)CC[C@H](O)CCCCCCCCCCCC`, the Activity with Mus musculus [6] is recorded as 19%; in the assay with Mus musculus [7], 64%.
